Test results as given in BindingDB's records for doi:10.1021/jm0009538 (Paris-Sud University, 2000).

Molecular target: 5-hydroxytryptamine receptor 4 (Homo sapiens, UniProt Q13639)
Assay: Concentration required to produce half-maximal response against 5-hydroxytryptamine receptor in the presence of 10 nM compound in isolated human atrial myocytes
Summary of the method: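 Whole-cell patch clamp on enzymatically dissociated human atrial myocytes, room temperature (19–25 °C); Cs-based internal, pCa 8.5; I_Ca at 0 mV every 8 s, peak minus current at end of 400-ms pulse.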

Chain of 5-hydroxytryptamine receptor 4 (Q13639 whole entry): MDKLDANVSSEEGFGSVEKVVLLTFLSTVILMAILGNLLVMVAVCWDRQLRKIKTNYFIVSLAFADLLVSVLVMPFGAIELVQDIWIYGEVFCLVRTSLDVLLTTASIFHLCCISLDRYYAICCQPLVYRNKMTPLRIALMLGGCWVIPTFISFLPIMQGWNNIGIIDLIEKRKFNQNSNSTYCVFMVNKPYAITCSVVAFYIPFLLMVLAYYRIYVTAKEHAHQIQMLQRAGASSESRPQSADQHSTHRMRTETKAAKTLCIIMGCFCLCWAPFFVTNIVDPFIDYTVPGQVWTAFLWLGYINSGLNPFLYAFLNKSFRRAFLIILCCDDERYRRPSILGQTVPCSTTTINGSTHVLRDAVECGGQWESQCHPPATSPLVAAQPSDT

## COc1cc(N)c(Cl)cc1C(=O)OCCN1CCN(c2ncccn2)CC1 [4-Amino-5-chloro-2-methoxy-benzoic acid 2-(4-pyrimidin-2-yl-piperazin-1-yl)-ethyl ester]
  EC50: 0.066 µM
